# Measured values as given in ChEMBL document CHEMBL3352152, “Indolylmethylene benzo[h]thiazolo[2,3-b]quinazolinones: synthesis, characterization and evaluation of anticancer and antimicrobial activities” (Bioorg Med Chem Lett, 2014).
# pIC50: −log10 of the molar value.
# Key:
# Candida albicans [1] = assay: Antifungal activity against Candida albicans MTCC 183 at 150 ug/ml after 48 hrs by agar well diffusion method; assay type: functional; conditions: MTCC 183, 48 h, read-out: IZ
# Outline: (§1)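 Antifungal screen by agar well diffusion against C. albicans, C. glabrata, A. niger and A. parasiticus. Clotrimazole was the standard drug. Activity was recorded as zone of inhibition (ZOI, mm).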
# Nakaseomyces glabratus [2] = assay: Antifungal activity against Candida glabrata MTCC3019 at 150 ug/ml after 48 hrs by agar well diffusion method; assay type: functional; conditions: MTCC3019, 48 h, read-out: IZ; outline: as §1
# Aspergillus niger [3] = assay: Antifungal activity against Aspergillus niger MTCC 282 at 150 ug/ml after 48 hrs by agar well diffusion method; assay type: functional; conditions: MTCC 282, 48 h, read-out: IZ; outline: as §1
# Aspergillus parasiticus [4] = assay: Antifungal activity against Aspergillus parasiticus MTCC 8850 at 150 ug/ml after 48 hrs by agar well diffusion method; assay type: functional; conditions: MTCC 8850, 48 h, read-out: IZ; outline: as §1
# MCF7 = assay: Anticancer activity against human MCF7 cells assessed as cell viability after 48 hrs by MTT microcultured tetrazolium assay; assay type: functional, cell-based; conditions: MCF7, 48 h
# Outline: (§2)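 MTT-microcultured tetrazolium viability read-out in MCF-7 and HepG2 cells exposed to test samples. Surviving fraction was plotted against drug concentration to give survival curves, and IC50 was taken from these curves.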
# HepG2 = assay: Anticancer activity against human HepG2 cells assessed as cell viability after 48 hrs by MTT microcultured tetrazolium assay; assay type: functional, cell-based; conditions: HepG2, 48 h; outline: as §2
# Staphylococcus aureus [5] = assay: Antibacterial activity against Staphylococcus aureus MTCC 96 at 150 ug/ml after 24 hrs by agar well diffusion assay; assay type: functional; conditions: MTCC 96, 24 h, read-out: IZ
# Outline: (§3)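 Agar well diffusion screen against the two Gram-positive strains (S. aureus, S. pyogenes) and the two Gram-negative strains (P. aeruginosa, K. pneumoniae). Streptomycin was the reference drug. Activity was read as zone of inhibition (mm).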
# Streptococcus pyogenes [6] = assay: Antibacterial activity against Streptococcus pyogenes MTCC 1926 at 150 ug/ml after 24 hrs by agar well diffusion assay; assay type: functional; conditions: MTCC 1926, 24 h, read-out: IZ; outline: as §3
# Klebsiella pneumoniae [7] = assay: Antibacterial activity against Klebsiella pneumoniae MTCC 109 at 150 ug/ml after 24 hrs by agar well diffusion assay; assay type: functional; conditions: MTCC 109, 24 h, read-out: IZ; outline: as §3
# Pseudomonas aeruginosa [8] = assay: Antibacterial activity against Pseudomonas aeruginosa MTCC 4673 at 150 ug/ml after 24 hrs by agar well diffusion assay; assay type: functional; conditions: MTCC 4673, 24 h, read-out: IZ; outline: as §3
# Candida albicans [9] = assay: Antifungal activity against Candida albicans MTCC 183 at 30 ug/ml after 48 hrs by agar well diffusion method; assay type: functional; conditions: MTCC 183, 48 h, read-out: IZ; outline: as §1
# Nakaseomyces glabratus [10] = assay: Antifungal activity against Candida glabrata MTCC3019 at 30 ug/ml after 48 hrs by agar well diffusion method; assay type: functional; conditions: MTCC3019, 48 h, read-out: IZ; outline: as §1
# Aspergillus niger [11] = assay: Antifungal activity against Aspergillus niger MTCC 282 at 30 ug/ml after 48 hrs by agar well diffusion method; assay type: functional; conditions: MTCC 282, 48 h, read-out: IZ; outline: as §1
# Aspergillus parasiticus [12] = assay: Antifungal activity against Aspergillus parasiticus MTCC 8850 at 30 ug/ml after 48 hrs by agar well diffusion method; assay type: functional; conditions: MTCC 8850, 48 h, read-out: IZ; outline: as §1
# Staphylococcus aureus [13] = assay: Antibacterial activity against Staphylococcus aureus MTCC 96 at 30 ug/ml after 24 hrs by agar well diffusion assay; assay type: functional; conditions: MTCC 96, 24 h, read-out: IZ
# Outline: (§4)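 Agar well diffusion screen run in vitro against a bacterial panel: S. aureus and S. pyogenes (Gram-positive), P. aeruginosa and K. pneumoniae (Gram-negative). Streptomycin served as the reference standard drug.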
# Streptococcus pyogenes [14] = assay: Antibacterial activity against Streptococcus pyogenes MTCC 1926 at 30 ug/ml after 24 hrs by agar well diffusion assay; assay type: functional; conditions: MTCC 1926, 24 h, read-out: IZ; outline: as §3
# Klebsiella pneumoniae [15] = assay: Antibacterial activity against Klebsiella pneumoniae MTCC 109 at 30 ug/ml after 24 hrs by agar well diffusion assay; assay type: functional; conditions: MTCC 109, 24 h, read-out: IZ; outline: as §4
# Pseudomonas aeruginosa [16] = assay: Antibacterial activity against Pseudomonas aeruginosa MTCC 4673 at 30 ug/ml after 24 hrs by agar well diffusion assay; assay type: functional; conditions: MTCC 4673, 24 h, read-out: IZ; outline: as §3
smiles,measurement,setting,value
COc1ccc2c(c1)CCC1=C2N=c2s/c(=C\c3c[nH]c4ccccc34)c(=O)n2C1c1ccc(F)cc1 (stereo not drawn),zone of inhibition at 150 µg/mL,Candida albicans [1],8 mm
same,zone of inhibition at 150 µg/mL,Nakaseomyces glabratus [2],8 mm
same,zone of inhibition at 150 µg/mL,Aspergillus niger [3],10 mm
same,zone of inhibition at 150 µg/mL,Aspergillus parasiticus [4],10 mm
same,pIC50,MCF7,4.17
same,pIC50,HepG2,4.59
same,zone of inhibition at 150 µg/mL,Staphylococcus aureus [5],21 mm
same,zone of inhibition at 150 µg/mL,Streptococcus pyogenes [6],8 mm
same,zone of inhibition at 150 µg/mL,Klebsiella pneumoniae [7],17 mm
same,zone of inhibition at 150 µg/mL,Pseudomonas aeruginosa [8],21 mm
Clc1ccccc1C(c1ccccc1)(c1ccccc1)n1ccnc1 [CLOTRIMAZOLE],zone of inhibition at 30 µg/mL,Candida albicans [9],24 mm
same,zone of inhibition at 30 µg/mL,Nakaseomyces glabratus [10],22 mm
same,zone of inhibition at 30 µg/mL,Aspergillus niger [11],20 mm
same,zone of inhibition at 30 µg/mL,Aspergillus parasiticus [12],20 mm
CN[C@@H]1[C@H](O[C@H]2[C@H](O[C@H]3[C@H](O)[C@@H](O)[C@H](N=C(N)N)[C@@H](O)[C@@H]3N=C(N)N)O[C@@H](C)[C@]2(O)C=O)O[C@@H](CO)[C@H](O)[C@H]1O [STREPTOMYCIN],zone of inhibition at 30 µg/mL,Staphylococcus aureus [13],22 mm
same,zone of inhibition at 30 µg/mL,Streptococcus pyogenes [14],21 mm
same,zone of inhibition at 30 µg/mL,Klebsiella pneumoniae [15],22 mm
same,zone of inhibition at 30 µg/mL,Pseudomonas aeruginosa [16],20 mm
